Experimental data from ChEMBL document CHEMBL4138098, “Synthesis and pharmacological evaluation of neurosteroid photoaffinity ligands” (Eur J Med Chem, 2017).
pEC50: −log10 of the molar value. Calls of active or inactive are those of the source. The calls are words filed in the database; no cut-off is given here.

Columns and labels:
[1] = target: T1, GABA-A receptor; alpha-1/beta-3/gamma-2 (Homo sapiens) (UniProt P14867+P18507+P28472); test: Induction of [3H]R-mTFD-MPAB photoincorporation at human GABAA receptor alpha1beta3gamma2 expressed in HEK293 TetR cells at 0.3 to 1 uM after 30 mins by liquid scintillation counting method; assay type: cell-based
Outline: (§1)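 Radioligand resuspended 30 min at 4°C; unlabeled steroid added (0.5% methanol final), 30 min at 4°C. Irradiated 30 min on ice at 365 nm. SDS-PAGE; stained subunit bands excised and counted by liquid scintillation; duplicates, means and ranges.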

[2] = target: T2, Gamma-aminobutyric acid receptor subunit beta-3 (Homo sapiens) (UniProt P28472); test: Binding affinity to human GABAA receptor beta3 assessed as photolabeling at 0.7 uM after 30 mins by Coomassie blue staining based fluorographic method relative to control; details: tested as the 3H-labelled form
T2 sequence (whole entry): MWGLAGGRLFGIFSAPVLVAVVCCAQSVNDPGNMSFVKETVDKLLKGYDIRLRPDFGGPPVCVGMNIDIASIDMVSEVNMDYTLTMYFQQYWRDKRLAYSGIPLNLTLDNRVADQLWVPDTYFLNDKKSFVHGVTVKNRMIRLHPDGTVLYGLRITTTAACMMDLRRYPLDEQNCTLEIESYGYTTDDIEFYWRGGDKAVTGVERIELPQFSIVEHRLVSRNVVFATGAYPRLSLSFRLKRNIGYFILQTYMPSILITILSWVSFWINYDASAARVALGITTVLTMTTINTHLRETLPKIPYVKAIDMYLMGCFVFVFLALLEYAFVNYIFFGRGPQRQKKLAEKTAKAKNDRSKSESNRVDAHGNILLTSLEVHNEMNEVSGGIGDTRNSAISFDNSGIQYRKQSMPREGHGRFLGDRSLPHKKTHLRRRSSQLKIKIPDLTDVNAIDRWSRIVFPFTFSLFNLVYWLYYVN

Anura [3] = test: Anesthetic activity in tadpole assessed as loss of righting reflexes; assay type: functional, organism-based
[4] = target: T1, GABA-A receptor; alpha-1/beta-3/gamma-2 (Homo sapiens); test: Binding affinity to human GABAA receptor alpha1beta3gamma2 expressed in HEK293 TetR cells assessed as photolabeling at 0.7 uM after 30 mins in presence of 300 uM GABA and 30 uM alphaxalone by coomassie blue staining based fluorographic method; assay type: cell-based; details: tested as the 3H-labelled form
Anura [5] = test: Potency index, ratio of Alphaxalone EC50 to compound EC50 for anesthetic activity in tadpole; assay type: functional
[6] = target: T1, GABA-A receptor; alpha-1/beta-3/gamma-2 (Homo sapiens); test: Binding affinity to human GABAA receptor alpha1beta3gamma2 expressed in HEK293 TetR cells assessed as photolabeling at 0.7 uM after 30 mins in presence of 300 uM GABA by coomassie blue staining based fluorographic method; assay type: cell-based; details: tested as the 3H-labelled form
[7] = target: T1, GABA-A receptor; alpha-1/beta-3/gamma-2 (Homo sapiens); test: Induction of [3H]azietomidate photoincorporation at human GABAA receptor alpha1beta3gamma2 expressed in HEK293 TetR cells at 0.3 to 1 uM after 30 mins by liquid scintillation counting method; assay type: cell-based; outline: as §1
[8] = target: T3, GABA-A receptor; alpha-1/beta-3/gamma-2 (Homo sapiens, UniProt P14867+P18507+P28472); test: (§2) Displacement of [3H]muscimol from human GABAA receptor alpha1beta3gamma2 expressed in HEK293 TetR cell membranes after 1 hr by liquid scintillation counting method
T3 sequence (P14867 whole entry): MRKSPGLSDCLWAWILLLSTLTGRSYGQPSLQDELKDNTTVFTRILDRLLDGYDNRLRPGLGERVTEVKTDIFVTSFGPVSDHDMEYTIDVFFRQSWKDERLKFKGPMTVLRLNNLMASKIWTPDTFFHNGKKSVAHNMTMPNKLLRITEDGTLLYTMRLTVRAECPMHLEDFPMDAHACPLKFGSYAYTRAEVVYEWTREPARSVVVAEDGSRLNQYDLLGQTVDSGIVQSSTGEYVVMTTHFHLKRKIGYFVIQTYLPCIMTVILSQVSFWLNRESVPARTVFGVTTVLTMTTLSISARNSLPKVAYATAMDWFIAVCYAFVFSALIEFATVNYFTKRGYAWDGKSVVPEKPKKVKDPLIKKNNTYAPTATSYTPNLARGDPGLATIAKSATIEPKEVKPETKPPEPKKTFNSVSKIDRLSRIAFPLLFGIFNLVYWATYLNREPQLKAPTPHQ
T3 sequence (P18507 whole entry): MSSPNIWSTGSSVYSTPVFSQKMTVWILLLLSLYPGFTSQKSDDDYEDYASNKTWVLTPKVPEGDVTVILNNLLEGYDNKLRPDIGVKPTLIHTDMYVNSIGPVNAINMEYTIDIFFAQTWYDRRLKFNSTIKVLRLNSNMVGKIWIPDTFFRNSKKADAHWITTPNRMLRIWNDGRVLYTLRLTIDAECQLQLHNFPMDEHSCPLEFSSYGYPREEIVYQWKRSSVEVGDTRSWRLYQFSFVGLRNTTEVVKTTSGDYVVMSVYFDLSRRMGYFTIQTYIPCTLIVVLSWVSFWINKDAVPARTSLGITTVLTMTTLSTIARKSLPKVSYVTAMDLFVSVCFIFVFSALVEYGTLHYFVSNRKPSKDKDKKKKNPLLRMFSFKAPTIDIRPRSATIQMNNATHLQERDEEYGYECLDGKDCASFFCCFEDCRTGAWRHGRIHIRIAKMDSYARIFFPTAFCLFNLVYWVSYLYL
T3 sequence (P28472 whole entry): T2 sequence (whole entry)
Outline: (§3)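 Membranes from HEK293 TetR cells expressing human α1β3γ2 GABAA receptor (200 μg protein) in 10 mM phosphate pH 7.4, 200 mM KCl, 1 mM EDTA. Filtered on PEI-treated GF/B filters, washed cold, scintillation counted. Triplicates, mean ± SD.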

[9] = target: T1, GABA-A receptor; alpha-1/beta-3/gamma-2 (Homo sapiens); test: as §2; outline: as §3
Anura [10] = test: Anesthetic activity in tadpole assessed as loss of righting reflexes at 0.01 to 1 uM pretreated with tadpole followed by compound washout and transfer to fresh water measured up to 1 hr; assay type: functional, organism-based
[11] = target: T4, Gamma-aminobutyric acid receptor subunit alpha-1 (Homo sapiens) (UniProt P14867); test: Binding affinity to human GABAA receptor alpha1 assessed as photolabeling at 0.7 uM after 30 mins by Coomassie blue staining based fluorographic method relative to control; details: tested as the 3H-labelled form
T4 sequence (whole entry): T3 sequence (P14867 whole entry)

[12] = target: T5, GABA-A receptor; alpha-1/beta-2/gamma-2 (Homo sapiens, UniProt P14867+P18507+P47870); test: Positive allosteric modulation of human GABAA receptor alpha1beta2gamma2L expressed in Xenopus laevis oocytes assessed as potentiation of GABA chloride current incubated for 15 to 25 secs by two-electrode voltage clamp assay; assay type: cell-based
T5 sequence (P14867 whole entry): T3 sequence (P14867 whole entry)
T5 sequence (P47870 whole entry): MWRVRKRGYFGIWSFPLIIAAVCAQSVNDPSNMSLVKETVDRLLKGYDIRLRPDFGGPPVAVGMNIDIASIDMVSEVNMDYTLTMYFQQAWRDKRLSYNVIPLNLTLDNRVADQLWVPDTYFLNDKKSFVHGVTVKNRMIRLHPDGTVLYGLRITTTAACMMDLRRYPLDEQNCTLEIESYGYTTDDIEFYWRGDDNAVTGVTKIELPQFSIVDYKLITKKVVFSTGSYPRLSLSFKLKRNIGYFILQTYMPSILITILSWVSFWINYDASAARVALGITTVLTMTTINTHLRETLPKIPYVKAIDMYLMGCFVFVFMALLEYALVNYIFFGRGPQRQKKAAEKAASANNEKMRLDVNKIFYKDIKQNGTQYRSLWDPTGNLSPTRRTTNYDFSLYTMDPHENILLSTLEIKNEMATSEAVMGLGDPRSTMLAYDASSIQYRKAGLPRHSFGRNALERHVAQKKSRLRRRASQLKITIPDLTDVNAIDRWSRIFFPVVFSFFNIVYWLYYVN
T5 sequence (P18507 whole entry): T3 sequence (P18507 whole entry)
Outline: (§4)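 Xenopus laevis oocytes injected with ~100 ng cRNA of human α1, β2, γ2L (1:1:2). Two-electrode voltage clamp at −50 mV, room temperature, perfused with ND96 pH 7.5. Compound diluted from DMSO stock into ND96 (≤1% DMSO final). Applied 15–25 s with ~3 min washes.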

[13] = target: GABA-A receptor; alpha-1/beta-2/gamma-2 (Homo sapiens) (UniProt P14867+P47870+P18507); test: Positive allosteric modulation of human GABAA receptor alpha1beta2gamma2L expressed in Xenopus laevis oocytes assessed as potentiation of GABA chloride current up to 100 uM incubated for 15 to 25 secs by two-electrode voltage clamp assay relative to control; assay type: cell-based; outline: as §4
[14] = target: T1, GABA-A receptor; alpha-1/beta-3/gamma-2 (Homo sapiens); test: Binding affinity to human GABAA receptor alpha1beta3gamma2 expressed in HEK293 TetR cells assessed as photolabeling at 0.7 uM after 30 mins in presence of 100 uM bicuculline by coomassie blue staining based fluorographic method; assay type: cell-based; details: tested as the 3H-labelled form
[15] = target: T1, GABA-A receptor; alpha-1/beta-3/gamma-2 (Homo sapiens); test: Binding affinity to human GABAA receptor alpha1beta3gamma2 expressed in HEK293 TetR cells assessed as photolabeling at 0.4 uM after 30 mins in presence of 100 uM bicuculline by coomassie blue staining based fluorographic method; assay type: cell-based; details: tested as the 3H-labelled form
Anura [16] = test: Anesthetic activity in tadpole assessed as loss of righting reflexes at 0.03 to 10 uM pretreated with tadpole followed by compound washout and transfer to fresh water measured up to 1 hr; assay type: functional, organism-based
[17] = target: T1, GABA-A receptor; alpha-1/beta-3/gamma-2 (Homo sapiens); test: Binding affinity to human GABAA receptor alpha1beta3gamma2 expressed in HEK293 TetR cells assessed as photolabeling at 0.4 uM after 30 mins in presence of 300 uM GABA by coomassie blue staining based fluorographic method; assay type: cell-based; details: tested as the 3H-labelled form
[18] = target: T1, GABA-A receptor; alpha-1/beta-3/gamma-2 (Homo sapiens); test: Binding affinity to human GABAA receptor alpha1beta3gamma2 expressed in HEK293 TetR cells assessed as photolabeling at 0.4 uM after 30 mins in presence of 300 uM GABA and 30 uM alphaxalone by coomassie blue staining based fluorographic method; assay type: cell-based; details: tested as the 3H-labelled form
[19] = target: T1, GABA-A receptor; alpha-1/beta-3/gamma-2 (Homo sapiens); test: Induction of [3H]R-mTFD-MPAB photoincorporation at human GABAA receptor alpha1beta3gamma2 expressed in HEK293 TetR cells at 10 uM after 30 mins by liquid scintillation counting method relative to control; assay type: cell-based; outline: as §1
[20] = target: T1, GABA-A receptor; alpha-1/beta-3/gamma-2 (Homo sapiens); test: Induction of [3H]azietomidate photoincorporation at human GABAA receptor alpha1beta3gamma2 expressed in HEK293 TetR cells at 1 uM after 30 mins by liquid scintillation counting method relative to control; assay type: cell-based; outline: as §1
[21] = target: T1, GABA-A receptor; alpha-1/beta-3/gamma-2 (Homo sapiens); test: Induction of [3H]azietomidate photoincorporation at human GABAA receptor alpha1beta3gamma2 expressed in HEK293 TetR cells at 30 uM after 30 mins by liquid scintillation counting method; assay type: cell-based
Outline: (§5)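 Purified FLAG-tagged human α1β3γ2 GABAAR from tetracycline-inducible HEK293S cells, in 5 mM CHAPS/0.2 mM asolectin. Equilibrated 30 min at 4°C with 3 μM [3H]azietomidate or 1 μM [3H]R-mTFD-MPAB, then with test drug (final methanol 0.5%) for another 30 min at 4°C. Irradiated on ice at 365 nm for 30 min. Stained subunit bands excised from SDS-PAGE gels; 3H counted by liquid scintillation.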

[22] = target: T1, GABA-A receptor; alpha-1/beta-3/gamma-2 (Homo sapiens); test: Induction of [3H]R-mTFD-MPAB photoincorporation at human GABAA receptor alpha1beta3gamma2 expressed in HEK293 TetR cells at 30 uM after 30 mins by liquid scintillation counting method; assay type: cell-based; outline: as §5

SMILES: CC(=O)[C@H]1CC[C@H]2[C@@H]3CC[C@H]4C[C@H](O)CC[C@]4(C)[C@H]3C3(C[C@]12C)N=N3
- Activity [1]: Active
- Activity [2]: 0.4%
- pEC50 (Anura [3]): 6.96
- Activity [4]: Active
- Ratio EC50 (Anura [5]): 17
- Activity [6]: Active
- Activity [7]: Active
- pEC50 [8]: 6.60
- inhibition [9]: Dose-dependent effect
- Activity (Anura [10]): inactive
- Activity [11]: 0.2%
- pEC50 [12]: 6.70
- fold change (FC) [13]: 30
- Activity [14]: Active

SMILES: CC(=O)[C@H]1CC[C@H]2[C@@H]3CC[C@H]4C[C@H](O)CC[C@]4(C)[C@H]3[C@@H](OC(=O)c3c(F)c(F)c(N=[N+]=[N-])c(F)c3F)C[C@]12C
- Activity [15]: Active
- Activity (Anura [16]): inactive
- Activity [2]: 10%
- Activity [17]: Active
- pEC50 (Anura [3]): 6.14
- Ratio EC50 (Anura [5]): 2.6
- Activity [18]: Active
- Activity [19]: 75%
- Activity [20]: 50%
- pEC50 [8]: 6.11
- inhibition [9]: Dose-dependent effect
- Activity [11]: 6%
- pEC50 [12]: 6.30
- fold change (FC) [13]: 17

SMILES: CC(=O)[C@H]1CC[C@H]2[C@@H]3CC[C@H]4C[C@H](O)CC[C@]4(C)[C@H]3C(=O)C[C@]12C [ALFAXALONE]
- Activity (Anura [16]): inactive
- pEC50 (Anura [3]): 5.72
- Activity [21]: Active
- inhibition [9]: Dose-dependent effect
- Activity [22]: Active
